The results in this text go back to ChEMBL document CHEMBL3091378, “Design, synthesis and biological evaluation of α-substituted isonipecotic acid benzothiazole analogues as potent bacterial type II topoisomerase inhibitors” (Bioorg Med Chem Lett, 2013).

One data set deals with DNA gyrase (Staphylococcus aureus, UniProt P0A0K8+P20831). The experiment in a line: Inhibition of Staphylococcus aureus DNA gyrase ATPase subunit GyrA2/GyrB2 after 60 mins by malachite green staining assay. The class given is protein-complex assay. The method, boiled down:
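S. aureus gyrase A2B2, 10 nM, with 0.08 mg/mL DNA in 40 mM HEPES pH 7.6, 10 mM Mg acetate, 0.5 M K glutamate, 0.01 mg/mL BSA, 2 mM DTT, 5% DMSO. Reaction started with 1 mM ATP and run 60 min at 30 °C. Malachite green absorbance read at 600 nm. IC50 derived using no-compound and no-enzyme controls.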

The next data set concerns Enterococcus faecalis. Kind of data set: Antibacterial activity against Enterococcus faecalis ATCC 29212 assessed as growth inhibition after 16 to 20 hrs by broth microdilution method. The format is functional. The method, boiled down:
(§1)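 Broth microdilution susceptibility testing following the CLSI M7-A7 standard; MIC determined.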

The nature of data set [1]: Solubility of the compound in PBS at pH 7.4 after 24 hrs by turbidimetric analysis. The format is physicochemical. The method, boiled down: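 Doubling dilutions in DMSO diluted 20-fold into 100 mM PBS pH 7.4, equilibrated 24 h at room temperature, absorbance read at 620 nm. Value is the highest concentration with no measurable precipitate.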
In a further data set the test system is Staphylococcus aureus. Kind of data set: Antibacterial activity against Staphylococcus aureus ATCC 29213 assessed as growth inhibition after 16 to 20 hrs by broth microdilution method. The class given is functional. The method, boiled down: as §1
(In broth dilution the organism is exposed to a series of concentrations in liquid medium.)

Data set [2] can be described thus: Inhibition of Escherichia coli DNA gyrase ATPase subunit A2B2 after 60 mins by malachite green staining assay. The method, boiled down: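 E. coli gyrase A2B2, 10 nM, with 0.08 mg/mL DNA in 35 mM Tris pH 7.5, 24 mM KCl, 2 mM MgCl2, 6.5% glycerol, 0.1 mg/mL BSA, 2 mM DTT, 5% DMSO. Started with 1 mM ATP, 30 °C for 60 min. Phosphate read with malachite green at 600 nm after 5 min. IC50 taken against no-compound and no-enzyme controls.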

The next data set concerns Streptococcus pyogenes. Kind of data set: Antibacterial activity against Streptococcus pyogenes ATCC 51339 assessed as growth inhibition after 16 to 20 hrs by broth microdilution method. The class given is functional. The method, boiled down: as §1
Data set [3] can be described thus: Intrinsic clearance in mouse liver microsomes at 10 uM by LC-MS analysis. The format is ADME, Microsome. Particulars: read-out: CLH. The method, boiled down:
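Compound at 10 μM, duplicate, 0.1% DMSO, with mouse liver microsomes at 1 mg/mL protein. Started with 1 mM NADPH and stopped at 0, 10, 30 and 60 min. Acetonitrile extracts analysed by LCMS. T1/2 taken from the slope of peak area over time, then converted to intrinsic clearance.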

The test system of another data set is Haemophilus influenzae. The experiment in a line: Antibacterial activity against Haemophilus influenzae ATCC 49247 assessed as growth inhibition after 16 to 20 hrs by broth microdilution method. The format is functional. The method, boiled down:
as §1

The nature of data set [4]: Cmax in rat at 3 mg/kg, po. The class given is ADME, organism-based. More on the design: dose 3 mg/kg, route oral. The note with it: in vivo. The method, boiled down: (§2)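 Single 3 mg/kg dose given as an IV bolus by tail vein or by oral gavage, dose volume 5 mL/kg. Rats were bled by jugular vein catheter. Anaesthetised mice were bled from the retro-orbital plexus. Plasma was extracted into methanol and drug measured by LC/MS/MS. Cmax (oral), AUC and clearance (IV) and bioavailability were calculated from plasma concentrations.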

A short description of data set [5]: AUC in mouse at 3 mg/kg, iv. The class given is ADME, organism-based. Particulars: plasma. More on the design: dose 3 mg/kg, route intravenous. The method, boiled down:
as §2

The nature of data set [6]: Cmax in mouse at 3 mg/kg, po. More on the design: dose 3 mg/kg, route oral. Particulars: in vivo. The class given is ADME, organism-based. The method, boiled down: as §2
Data set [7] in a line: Clearance in rat at 3 mg/kg, iv. The class given is ADME, organism-based. More on the design: dose 3 mg/kg, route intravenous. The note with it: in vivo. The method, boiled down: as §2
A short description of data set [8]: Oral bioavailability in mouse at 3 mg/kg. The class given is ADME, organism-based. The note with it: in vivo. The method, boiled down: as §2
Data set [9] in a line: Oral bioavailability in rat at 3 mg/kg. Particulars: in vivo. The class given is ADME, organism-based. The method, boiled down:
as §2

Data set [10] in a line: AUC in rat at 3 mg/kg, iv. More on the design: dose 3 mg/kg, route intravenous. The class given is ADME, organism-based. The note with it: plasma. The method, boiled down:
as §2

A short description of data set [11]: Clearance in mouse at 3 mg/kg, iv. The format is ADME, organism-based. More on the design: dose 3 mg/kg, route intravenous. Particulars: in vivo. The method, boiled down: as §2

≈ marks a conversion by molar mass, not a printed value.

DNA gyrase, sequence (P0A0K8 whole entry): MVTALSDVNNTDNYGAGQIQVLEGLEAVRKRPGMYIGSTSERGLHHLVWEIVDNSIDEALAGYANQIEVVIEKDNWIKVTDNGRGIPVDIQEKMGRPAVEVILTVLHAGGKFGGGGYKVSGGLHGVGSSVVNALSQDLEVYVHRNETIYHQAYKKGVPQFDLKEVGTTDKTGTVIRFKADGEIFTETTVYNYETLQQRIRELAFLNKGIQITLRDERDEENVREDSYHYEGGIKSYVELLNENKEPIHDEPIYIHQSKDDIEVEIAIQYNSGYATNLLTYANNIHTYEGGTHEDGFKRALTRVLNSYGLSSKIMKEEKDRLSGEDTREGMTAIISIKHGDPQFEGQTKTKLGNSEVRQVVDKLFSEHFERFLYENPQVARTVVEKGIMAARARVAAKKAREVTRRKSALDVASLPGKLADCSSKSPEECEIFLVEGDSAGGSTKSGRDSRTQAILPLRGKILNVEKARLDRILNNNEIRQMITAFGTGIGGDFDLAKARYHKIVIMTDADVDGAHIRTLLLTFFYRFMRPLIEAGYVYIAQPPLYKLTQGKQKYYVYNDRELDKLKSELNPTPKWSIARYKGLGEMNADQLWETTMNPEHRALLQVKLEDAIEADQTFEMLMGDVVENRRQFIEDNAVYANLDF
DNA gyrase, sequence (P20831 whole entry): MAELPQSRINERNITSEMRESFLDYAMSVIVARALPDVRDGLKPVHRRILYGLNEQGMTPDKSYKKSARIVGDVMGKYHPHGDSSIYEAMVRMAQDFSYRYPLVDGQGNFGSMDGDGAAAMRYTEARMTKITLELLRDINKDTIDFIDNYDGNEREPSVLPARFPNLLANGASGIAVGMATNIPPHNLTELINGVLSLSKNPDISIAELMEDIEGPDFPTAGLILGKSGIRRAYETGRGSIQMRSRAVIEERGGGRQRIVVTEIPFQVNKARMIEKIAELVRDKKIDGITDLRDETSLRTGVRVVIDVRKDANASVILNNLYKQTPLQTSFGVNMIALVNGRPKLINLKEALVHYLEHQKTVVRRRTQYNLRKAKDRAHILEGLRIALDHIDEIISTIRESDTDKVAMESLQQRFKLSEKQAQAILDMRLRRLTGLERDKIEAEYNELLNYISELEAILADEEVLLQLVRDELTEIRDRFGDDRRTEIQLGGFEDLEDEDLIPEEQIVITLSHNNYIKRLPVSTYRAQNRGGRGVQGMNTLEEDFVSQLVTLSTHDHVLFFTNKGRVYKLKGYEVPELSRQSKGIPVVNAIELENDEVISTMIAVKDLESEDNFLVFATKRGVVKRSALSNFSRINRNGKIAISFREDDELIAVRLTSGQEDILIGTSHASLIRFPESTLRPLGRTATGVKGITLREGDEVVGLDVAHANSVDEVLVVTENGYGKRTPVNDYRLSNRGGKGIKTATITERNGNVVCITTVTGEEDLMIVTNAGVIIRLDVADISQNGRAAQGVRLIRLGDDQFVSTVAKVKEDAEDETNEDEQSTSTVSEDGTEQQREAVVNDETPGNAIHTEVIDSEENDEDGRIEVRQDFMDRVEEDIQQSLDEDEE

As usually defined, the IC50 is the midpoint of a concentration-inhibition curve. Read a high IC50 as weaker potency. In general, kinetic solubility refers to solubility judged after dilution from a stock solution rather than from solid. Regarding `CCNC(=O)Nc1nc2cc(-c3ccc(C(=O)O)nc3)cc(-c3ccccn3)c2s1`, on DNA gyrase, half-maximal inhibition (IC50) was put at 0.00238 µM. Moreover, the MIC in the data set with Enterococcus faecalis worked out at 0.12 µg/mL (≈ 0.286 µM). In data set [1], this molecule came in with a solubility (kinetic) at 24 h of 50 µg/mL (≈ 119 µM).

For the molecule `CCNC(=O)Nc1nc2cc(-c3cnc(N4CCC(C(=O)O)(c5ccccc5)CC4)nc3)cc(-c3ccccn3)c2s1`, the MIC with Staphylococcus aureus was 0.5 µg/mL (≈ 0.863 µM); in the data set with Streptococcus pyogenes it was 0.5 µg/mL (≈ 0.863 µM); in the data set with Enterococcus faecalis, 0.06 µg/mL (≈ 0.104 µM); with Haemophilus influenzae, above 16 µg/mL. For the same molecule, the half-maximal inhibitory concentration (IC50) in data set [2] is 0.013 µg/mL (≈ 0.0224 µM). For the same molecule, the CLint scaled at 10 µM in [3] was below 5.8 mL/min/kg. For the same molecule, in data set [1], the solubility (kinetic) at 24 h was 12.5 µg/mL (≈ 21.6 µM).

`CCNC(=O)Nc1nc2cc(-c3cnc(N4CCCCC4(C)C(=O)O)nc3)cc(-c3ccccn3)c2s1` (stereo unspecified): the MIC in the data set with Staphylococcus aureus was 0.5 µg/mL (≈ 0.966 µM); in the data set on Streptococcus pyogenes it was 0.5 µg/mL (≈ 0.966 µM); in the data set on Enterococcus faecalis it was 0.5 µg/mL (≈ 0.966 µM); in the data set with Haemophilus influenzae, 8 µg/mL (≈ 15.5 µM). This molecule registered a half-maximal inhibitory concentration (IC50) in data set [2] of 0.007 µg/mL (≈ 0.0135 µM). In data set [1], this molecule came in with a solubility (kinetic) at 24 h of 6.25 µg/mL (≈ 12.1 µM).

On to `CCNC(=O)Nc1nc2cc(-c3cccnc3)cc(-c3ccccn3)c2s1`, for which the midpoint of inhibition at DNA gyrase, the IC50, lay at 0.0373 µM. Also, the MIC with Enterococcus faecalis was determined as 0.12 µg/mL (≈ 0.32 µM). Moreover, in data set [1], the solubility (kinetic) at 24 h was determined as 6.25 µg/mL (≈ 16.6 µM).

As for `CCNC(=O)Nc1nc2cc(-c3cnc(N4CCCC(C)(C(=O)O)CC4)nc3)cc(-c3ccccn3)c2s1` (stereo unspecified), the MIC in the data set on Staphylococcus aureus amounted to 0.12 µg/mL (≈ 0.226 µM); with Streptococcus pyogenes it was 0.12 µg/mL (≈ 0.226 µM); with Haemophilus influenzae, 8 µg/mL (≈ 15 µM). Half-maximal inhibition against DNA gyrase (IC50) was put at 0.0113 µM. In addition, the CLint scaled at 10 µM in data set [3] was below 5.8 mL/min/kg. Moreover, the solubility (kinetic) at 24 h in data set [1] was above 800 µg/mL.

In the case of `CCNC(=O)Nc1nc2cc(-c3cnc(N4CCC(O)(C(=O)O)CC4)nc3)cc(-c3ccccn3)c2s1`, the MIC in the data set on Staphylococcus aureus was determined as 8 µg/mL (≈ 15.4 µM); in the data set with Streptococcus pyogenes, 0.12 µg/mL (≈ 0.231 µM); with Enterococcus faecalis, 0.5 µg/mL (≈ 0.962 µM); in the data set on Haemophilus influenzae, 8 µg/mL (≈ 15.4 µM). Further, the IC50 in data set [2] amounted to 0.003 µg/mL (≈ 0.00577 µM). In data set [1], this molecule yielded a kinetic solubility at 24 h of 100 µg/mL (≈ 192 µM).

By Cmax is commonly meant the highest concentration seen after dosing. What is called AUC is the area under the concentration-time curve, a measure of exposure. Read a low AUC as less exposure. The term clearance denotes the rate of elimination divided by the concentration. Broadly, the bioavailability is dose-corrected exposure relative to a reference, in per cent. Higher therefore signals good availability. Turning to `CCNC(=O)Nc1nc2cc(-c3ccc(N4CCC(C)(C(=O)O)CC4)nc3)cc(-c3ccccn3)c2s1`, the MIC in the data set on Staphylococcus aureus is 0.12 µg/mL (≈ 0.232 µM); with Streptococcus pyogenes it was 0.12 µg/mL (≈ 0.232 µM); with Enterococcus faecalis, 0.03 µg/mL (≈ 0.0581 µM); with Haemophilus influenzae it was 2 µg/mL (≈ 3.87 µM). Further, the Cmax in [4] stood at 600 ng/mL; in [6] it was 1700 ng/mL. Moreover, the area under the curve (AUC) in data set [5] was 7600 ng·h/mL; in [10], 6600 ng·h/mL. It took 0.0232 µM to reach half-maximal inhibition at DNA gyrase (IC50). Besides, the clearance was determined as 7.6 mL/min/kg in [7] and 6.5 mL/min/kg in [11]. For the same molecule, the bioavailability in data set [8] came out at 33%; in data set [9], 31%. Also, the CLint scaled at 10 µM in data set [3] was below 5.8 mL/min/kg. Besides, the kinetic solubility at 24 h in [1] was above 800 µg/mL.

Consider `CCNC(=O)Nc1nc2cc(-c3cnc(N4CCC(C(=O)O)(S(C)(=O)=O)CC4)nc3)cc(-c3ccccn3)c2s1`, for which the MIC is above 16 µg/mL with Staphylococcus aureus, 4 µg/mL (≈ 6.88 µM) in the data set with Streptococcus pyogenes, 4 µg/mL (≈ 6.88 µM) with Enterococcus faecalis and above 16 µg/mL with Haemophilus influenzae. In data set [2], this molecule had an IC50 of 0.015 µg/mL (≈ 0.0258 µM). The molecule further registered a solubility (kinetic) at 24 h in [1] above 800 µg/mL.

With `CCNC(=O)Nc1nc2cc(-c3nc(N4CCC(C)(C(=O)O)CC4)ns3)cc(-c3ccccn3)c2s1`, the MIC was 1 µg/mL (≈ 1.91 µM) in the data set on Staphylococcus aureus, 1 µg/mL (≈ 1.91 µM) in the data set with Streptococcus pyogenes and above 16 µg/mL in the data set with Haemophilus influenzae. On DNA gyrase, this molecule showed an IC50 of 0.107 µM.
